Assay results of several laboratories.
Compare with care: the assays were run in different laboratories.
Target: Serine/threonine-protein kinase RIO2 (RIOK2, Homo sapiens, UniProt Q9BVS4)

Cc1cnc(Nc2ccc(C(=O)N3CCC(N4CCCC4)CC3)cc2)nc1-c1cc2ccccc2s1  remaining binding (binding; competition with immobilised ligand; 1 µM): 40%
CS(=O)(=O)N1CCCC(NC(=O)[C@H](CCC2CCCCC2)NC(=O)c2ccc(CNc3ncnc4c3nnn4-c3ccccc3)cc2)C1 (some centres unmarked)  remaining binding (cell-free assay; competition with immobilised ligand; 0.1 µM): 99%
N[C@@H]1CCN(c2nccc(-c3cnn4ncccc34)n2)C1  remaining binding (binding; 1 µM): 37%
CCOC(=O)c1cc2cc(-c3cc(C(=O)NCc4ccc(C(=O)O)cc4)nn3C)ccc2[nH]1  remaining binding (cell-free assay; competition with immobilised ligand; 0.1 µM): 100%
CNC(=O)[C@@H]1CC[C@@H](n2c(-c3ccc4cnccc4c3)nc3ccc(C(=O)NCc4cccc(C(N)=O)c4)cc32)C1  remaining binding (binding; competition with immobilised ligand; 1 µM): 97%
C[C@@H]1CN(c2ccc3ncc(-c4ccc5[nH]nc(C6CC6)c5c4)n3n2)C[C@H](C)O1  remaining binding (binding; competition with immobilised ligand; 0.5 µM): 23%
C[C@@H]1CCN(c2nccc(-c3cnn4ncccc34)n2)C1  remaining binding (binding; 1 µM): 75%
COc1cnc(Nc2cccc(S(N)(=O)=O)c2)nc1N1CCN(c2ccccc2)C(=O)C1  remaining binding (binding; competition with immobilised ligand; 1 µM): 100%
CC(C)(C)c1ccc(-c2nc(CBr)nn2-c2cccc(O)c2)cc1  remaining binding (cell-free assay; competition with immobilised ligand; 10 µM): 84%
COc1ccnn2ncc(-c3ccnc(N(C)C)n3)c12  remaining binding (binding; 1 µM): 63%
NS(=O)(=O)c1cc(NC(=O)Cc2ccccc2)ccc1Oc1cccc(Cl)c1  remaining binding (cell-free assay; competition with immobilised ligand; 1 µM): 100%
FC(F)(F)Oc1cccc(-c2cnc3ccc(-c4ccncc4)nn23)c1  remaining binding (binding; competition with immobilised ligand; 5 µM): 7.7%
C=CC(=O)N1CCC(C(=O)NCC(=O)N2CCN(c3nc(-c4cnc(N)nc4C(F)F)nc(N4CCOCC4)n3)CC2)CC1  remaining binding (binding; competition with immobilised ligand; 1 µM): 83%
O=C(Nc1ccc(Oc2ccc(F)cc2)cc1)N1CCc2ncccc2[C@H]1c1ccc(F)cc1  remaining binding (cell-free assay; competition with immobilised ligand; 1 µM): 94%
CN(CCCC(F)(F)F)c1nccc(-c2cnn3ncccc23)n1  remaining binding (binding; 1 µM): 100%
Cc1nc(N2CC[C@@H](O)C2)ncc1-c1cc(C(F)(F)F)cc2[nH]ncc12  remaining binding (binding; competition with immobilised ligand; 1 µM): 100%
O=C(NCCCN1CCOCC1)c1ccc(Nc2ncc(Cl)c(-c3ccc(Cl)s3)n2)cc1  remaining binding (binding; competition with immobilised ligand; 1 µM): 59%
O=C(NCC1CCOCC1)c1n[nH]cc1NC(=O)c1c(F)cccc1F  remaining binding (binding; competition with immobilised ligand; 1 µM): 35%
O=c1nc(-c2ccccn2)sc2ccccc12  remaining binding (binding; competition with immobilised ligand; 1 µM): 94%
F[C@@H]1CCN(c2nccc(-c3cnn4ncccc34)n2)C1  remaining binding (binding; 1 µM): 64%
c1ccc(N2CCN(Cc3nc4ccccc4[nH]3)CC2)nc1  remaining binding (binding; competition with immobilised ligand; 1 µM): 100%
O=C(c1ccc(Nc2nccc(-c3cc4ccccc4s3)n2)cc1)N1CCC(N2CCCC2)CC1  remaining binding (binding; competition with immobilised ligand; 1 µM): 46%
C[C@@H](c1ccc(-n2cnc3c(N)ncnc32)cc1)N1CCc2nn(C)c(Cc3ccccc3)c2C1=O  remaining binding (binding; competition with immobilised ligand; 0.1 µM): 97%
